Laboratory results published in ChEMBL document CHEMBL1144553, “alpha-Biphenylsulfonylamino 2-methylpropyl phosphonates: enantioselective synthesis and selective inhibition of MMPs” (Bioorg Med Chem, 2007).
pIC50: −log10 of the molar value.

Tests used:
[1] = biological target: 72 kDa type IV collagenase (Homo sapiens, UniProt P08253); experiment: Inhibition of human recombinant MMP2 expressed in mouse myeloma cells; format: cell-based
Method in brief: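 Recombinant human pro-MMP-2 from transfected mouse myeloma cells, activated with APMA (2 mM, 1 h, 37 °C) and used at 2.9 nM final. It was preincubated 4 h at 25 °C with inhibitor (seven concentrations) in Tris 50 mM pH 7.5 buffer with 1% DMSO. Mca-Lys-Pro-Leu-Gly-Leu-Dpa-Ala-Arg-NH2 fluorescence (ex 325/em 400 nm) was read every 15 s for 20 min, in triplicate. IC50 from Vi/Vo = 1/(1+[I]/IC50).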

Matrilysin = biological target: T1, Matrilysin (Homo sapiens, UniProt P09237); experiment: Inhibition of MMP7
T1 sequence (P09237 whole entry): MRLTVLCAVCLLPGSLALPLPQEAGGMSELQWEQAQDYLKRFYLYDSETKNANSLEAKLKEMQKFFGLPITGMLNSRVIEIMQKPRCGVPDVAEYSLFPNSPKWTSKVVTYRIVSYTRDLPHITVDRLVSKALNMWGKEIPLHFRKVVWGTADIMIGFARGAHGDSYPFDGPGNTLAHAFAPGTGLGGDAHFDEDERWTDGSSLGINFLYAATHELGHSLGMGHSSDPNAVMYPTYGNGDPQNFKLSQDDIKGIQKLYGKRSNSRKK
Method in brief: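 Pro-MMP-7 from a commercial source, activated with APMA (1 mM, 1 h, 37 °C) and used at 2.4 nM final. It was preincubated 4 h at 25 °C with inhibitor at seven concentrations in Tris pH 7.5 buffer (CaCl2, Brij 35, 1% DMSO). Mca-Lys-Pro-Leu-Gly-Leu-Dpa-Ala-Arg-NH2 cleavage was monitored fluorimetrically (ex 325/em 400 nm) every 15 s for 20 min, in triplicate. IC50 via Vi/Vo = 1/(1+[I]/IC50).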

Neutrophil collagenase = Neutrophil collagenase (Homo sapiens, UniProt P22894); experiment: Inhibition of MMP8
[2] = biological target: T2, Matrix metalloproteinase-9 (Homo sapiens, UniProt P14780); experiment: Inhibition of human recombinant MMP9 expressed in mouse myeloma cells; format: cell-based
Method in brief: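 Human pro-MMP-9 expressed in transfected mouse myeloma cells, APMA-activated (1 mM, 1 h, 37 °C) and used at 2.7 nM final. Preincubated 4 h at 25 °C with inhibitor at seven concentrations in Tris pH 7.5/CaCl2/Brij 35 buffer with 1% DMSO. Fluorogenic Mca-Lys-Pro-Leu-Gly-Leu-Dpa-Ala-Arg-NH2 hydrolysis (ex 325/em 400 nm) was read every 15 s for 20 min, in triplicate. IC50 via Vi/Vo = 1/(1+[I]/IC50).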

Collagenase 3 [3] = biological target: T3, Collagenase 3 (Homo sapiens, UniProt P45452); experiment: Inhibition of MMP13
Method in brief: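 Purchased pro-MMP-13 was APMA-activated (1 mM, 0.5 h, 37 °C) and used at 0.66 nM final. It was preincubated with inhibitor (seven concentrations) for 4 h at 25 °C in Tris pH 7.5 buffer with CaCl2, Brij 35 and 1% DMSO. Cleavage of Mca-Lys-Pro-Leu-Gly-Leu-Dpa-Ala-Arg-NH2 was followed by fluorescence (ex 325/em 400 nm) every 15 s for 20 min, in triplicate. IC50 fitted to Vi/Vo = 1/(1+[I]/IC50).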

[4] = biological target: T4, Matrix metalloproteinase-14 (Homo sapiens, UniProt P50281); experiment: Inhibition of MMP14
Method in brief: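 Commercial MMP-14 at 1 nM final, preincubated 4 h at 25 °C with inhibitor at seven concentrations in Tris 50 mM pH 7.5/NaCl/CaCl2/Brij 35 buffer with 1% DMSO. Read-out was fluorogenic substrate Mca-Lys-Pro-Leu-Gly-Leu-Dpa-Ala-Arg-NH2 hydrolysis (ex 325, em 400 nm), recorded every 15 s for 20 min, in triplicate. IC50 from Vi/Vo = 1/(1+[I]/IC50).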

[5] = biological target: T5, Interstitial collagenase (Homo sapiens) (UniProt P03956); experiment: Inhibition of human recombinant MMP1 at 100 uM
T5 sequence (whole entry): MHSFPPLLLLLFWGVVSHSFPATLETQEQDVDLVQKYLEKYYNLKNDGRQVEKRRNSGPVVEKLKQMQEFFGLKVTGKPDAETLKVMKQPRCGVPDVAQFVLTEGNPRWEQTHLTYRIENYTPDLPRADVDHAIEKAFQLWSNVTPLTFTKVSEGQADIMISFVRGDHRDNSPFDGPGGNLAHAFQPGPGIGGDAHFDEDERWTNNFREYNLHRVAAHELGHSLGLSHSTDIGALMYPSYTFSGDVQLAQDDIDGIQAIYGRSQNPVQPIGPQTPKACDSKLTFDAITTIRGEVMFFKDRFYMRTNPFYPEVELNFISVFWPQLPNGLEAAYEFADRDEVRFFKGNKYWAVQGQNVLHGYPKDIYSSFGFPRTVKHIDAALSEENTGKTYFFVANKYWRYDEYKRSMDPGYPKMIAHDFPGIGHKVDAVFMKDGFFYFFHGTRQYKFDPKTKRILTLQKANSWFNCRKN

Stromelysin-1 [6] = biological target: T6, Stromelysin-1 (Homo sapiens, UniProt P08254); experiment: Inhibition of MMP3 at 100 uM
Target sequence in this assay (P08254 100-477 limits assumed): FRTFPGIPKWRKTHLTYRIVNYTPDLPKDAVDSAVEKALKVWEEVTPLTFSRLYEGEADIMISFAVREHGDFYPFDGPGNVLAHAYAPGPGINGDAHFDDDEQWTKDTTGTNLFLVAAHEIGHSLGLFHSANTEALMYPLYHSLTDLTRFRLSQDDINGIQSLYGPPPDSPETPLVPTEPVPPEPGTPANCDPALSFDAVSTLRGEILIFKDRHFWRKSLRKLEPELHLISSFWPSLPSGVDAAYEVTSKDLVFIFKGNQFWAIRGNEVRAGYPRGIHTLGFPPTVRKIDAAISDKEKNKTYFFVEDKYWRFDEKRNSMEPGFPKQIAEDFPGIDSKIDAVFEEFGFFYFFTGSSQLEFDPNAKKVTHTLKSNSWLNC

Interstitial collagenase = biological target: T7, Interstitial collagenase (Homo sapiens, UniProt P03956); experiment: Inhibition of MMP1
T7 sequence (P03956 whole entry): T5 sequence (whole entry)
Method in brief: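 Pro-MMP-1 from a commercial source, activated with APMA (2 mM, 1 h, 37 °C). Enzyme at 0.20 nM final was preincubated 4 h at 25 °C with inhibitor at seven concentrations in Tris 50 mM pH 7.5, NaCl, CaCl2, Brij 35 and 1% DMSO. Mca-Lys-Pro-Leu-Gly-Leu-Dpa-Ala-Arg-NH2 was added and fluorescence (ex 325/em 400 nm) read every 15 s for 20 min, in triplicate. IC50 from Vi/Vo = 1/(1+[I]/IC50).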

Stromelysin-1 [7] = biological target: T6, Stromelysin-1; experiment: Inhibition of MMP3
Method in brief: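 Purchased MMP-3 at 1 nM final was preincubated with inhibitor (seven concentrations) for 4 h at 25 °C in Tris pH 7.5 assay buffer containing CaCl2, Brij 35 and 1% DMSO. Substrate was Mca-Arg-Pro-Lys-Pro-Val-Glu-Nva-Trp-Arg-Lys(Dnp)-NH2, with fluorescence (ex 325/em 400 nm) read every 15 s over 20 min, in triplicate. IC50 from initial velocities via Vi/Vo = 1/(1+[I]/IC50).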
Target sequence in this assay (P08254 whole entry): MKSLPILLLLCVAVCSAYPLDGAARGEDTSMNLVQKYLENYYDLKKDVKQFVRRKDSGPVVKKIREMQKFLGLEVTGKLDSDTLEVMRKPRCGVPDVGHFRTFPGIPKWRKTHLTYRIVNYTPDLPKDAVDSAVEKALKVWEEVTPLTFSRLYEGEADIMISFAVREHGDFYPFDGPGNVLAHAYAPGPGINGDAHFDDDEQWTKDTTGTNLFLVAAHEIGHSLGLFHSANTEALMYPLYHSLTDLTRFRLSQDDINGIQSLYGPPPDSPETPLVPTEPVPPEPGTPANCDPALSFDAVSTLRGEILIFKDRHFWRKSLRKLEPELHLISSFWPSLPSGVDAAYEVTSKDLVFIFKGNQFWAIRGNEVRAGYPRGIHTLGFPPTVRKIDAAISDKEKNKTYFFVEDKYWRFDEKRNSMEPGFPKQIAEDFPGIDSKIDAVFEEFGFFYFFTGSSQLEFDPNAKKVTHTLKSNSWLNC

[8] = biological target: T2, Matrix metalloproteinase-9; experiment: Inhibition of human recombinant MMP9 expressed in mouse myeloma cells at 100 uM; format: cell-based
Collagenase 3 [9] = biological target: T3, Collagenase 3; experiment: Inhibition of MMP13 at 100 uM
[10] = biological target: T8, Matrilysin (Homo sapiens) (UniProt P09237); experiment: Inhibition of MMP7 at 100 uM
T8 sequence (whole entry): T1 sequence (P09237 whole entry)

[11] = biological target: T4, Matrix metalloproteinase-14; settings: 100 uM

T2 sequence (P14780 whole entry): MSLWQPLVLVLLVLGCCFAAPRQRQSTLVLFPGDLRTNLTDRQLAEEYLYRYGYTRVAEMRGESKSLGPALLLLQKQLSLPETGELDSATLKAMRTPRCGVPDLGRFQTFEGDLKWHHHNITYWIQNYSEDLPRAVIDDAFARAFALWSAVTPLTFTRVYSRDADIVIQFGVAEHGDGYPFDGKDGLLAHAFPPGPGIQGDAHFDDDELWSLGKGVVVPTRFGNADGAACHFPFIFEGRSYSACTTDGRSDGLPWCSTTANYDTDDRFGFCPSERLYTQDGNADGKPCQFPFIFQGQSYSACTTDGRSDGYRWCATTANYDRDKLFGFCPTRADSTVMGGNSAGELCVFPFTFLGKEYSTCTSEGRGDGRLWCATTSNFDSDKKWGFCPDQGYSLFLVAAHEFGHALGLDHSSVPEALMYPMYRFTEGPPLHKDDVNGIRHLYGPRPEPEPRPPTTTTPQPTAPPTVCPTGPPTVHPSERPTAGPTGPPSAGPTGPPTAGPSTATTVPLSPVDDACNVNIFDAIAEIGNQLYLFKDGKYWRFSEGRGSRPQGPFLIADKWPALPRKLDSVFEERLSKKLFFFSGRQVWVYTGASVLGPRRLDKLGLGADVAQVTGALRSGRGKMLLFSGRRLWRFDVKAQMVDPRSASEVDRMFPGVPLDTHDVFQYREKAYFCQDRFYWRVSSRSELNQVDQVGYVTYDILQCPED
72 kDa type IV collagenase, sequence (P08253 whole entry): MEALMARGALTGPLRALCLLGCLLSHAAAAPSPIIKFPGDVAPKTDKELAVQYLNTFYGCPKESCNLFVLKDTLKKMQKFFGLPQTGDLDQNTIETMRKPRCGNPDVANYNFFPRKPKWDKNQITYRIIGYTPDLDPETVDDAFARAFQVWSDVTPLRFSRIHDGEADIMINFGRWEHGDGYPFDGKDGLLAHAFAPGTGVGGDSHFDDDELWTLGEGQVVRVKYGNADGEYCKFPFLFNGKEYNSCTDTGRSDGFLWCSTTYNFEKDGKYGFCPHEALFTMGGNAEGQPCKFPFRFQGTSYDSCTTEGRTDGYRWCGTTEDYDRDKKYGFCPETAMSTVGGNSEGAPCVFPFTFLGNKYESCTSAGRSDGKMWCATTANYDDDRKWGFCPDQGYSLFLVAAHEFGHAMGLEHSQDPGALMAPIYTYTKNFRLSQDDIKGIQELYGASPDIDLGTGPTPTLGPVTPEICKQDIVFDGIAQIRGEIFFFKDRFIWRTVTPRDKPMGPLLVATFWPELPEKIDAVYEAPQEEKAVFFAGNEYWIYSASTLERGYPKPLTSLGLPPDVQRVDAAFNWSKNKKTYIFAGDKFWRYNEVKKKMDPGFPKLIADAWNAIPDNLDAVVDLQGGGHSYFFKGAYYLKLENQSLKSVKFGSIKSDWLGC
Neutrophil collagenase, sequence (P22894 whole entry): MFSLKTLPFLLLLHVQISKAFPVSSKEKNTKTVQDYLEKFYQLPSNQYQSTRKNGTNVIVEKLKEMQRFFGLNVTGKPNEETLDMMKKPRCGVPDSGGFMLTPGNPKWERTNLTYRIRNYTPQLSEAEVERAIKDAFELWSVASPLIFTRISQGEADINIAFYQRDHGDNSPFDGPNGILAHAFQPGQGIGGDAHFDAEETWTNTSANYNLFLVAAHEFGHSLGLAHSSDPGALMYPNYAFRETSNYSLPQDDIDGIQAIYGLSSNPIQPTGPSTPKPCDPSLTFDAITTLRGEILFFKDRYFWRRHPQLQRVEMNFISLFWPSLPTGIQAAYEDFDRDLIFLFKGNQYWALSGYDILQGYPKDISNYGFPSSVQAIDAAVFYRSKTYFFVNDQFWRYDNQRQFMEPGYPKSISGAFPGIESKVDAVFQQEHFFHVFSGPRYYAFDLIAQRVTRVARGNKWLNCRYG

| SMILES | pIC50 [1] | pIC50 (Matrilysin) | pIC50 (Neutrophil collagenase) | pIC50 [2] | pIC50 (Collagenase 3 [3]) | pIC50 [4] | inhibition [5] [%] | inhibition (Stromelysin-1 [6]) [%] | pIC50 (Interstitial collagenase) | pIC50 (Stromelysin-1 [7]) | inhibition [8] [%] | inhibition (Collagenase 3 [9]) [%] | inhibition [10] [%] | inhibition [11] [%] |
| --- | --- | --- | --- | --- | --- | --- | --- | --- | --- | --- | --- | --- | --- | --- |
| COc1ccc(CCc2ccc(S(=O)(=O)N[C@@H](C(C)C)P(=O)(O)O)cc2)cc1 | 6.10 | 3.89 | 6.96 | 6.17 | 6.32 | 4.40 | 9 | 31 | – | – | – | – | – | – |
| CC(C)[C@H](NS(=O)(=O)c1ccc(-c2ccc(F)cc2)cc1)P(=O)(O)O | 7.70 | 5.85 | 8.96 | 7.23 | 7.89 | 7.49 | – | – | 6.80 | 6.82 | – | – | – | – |
| CCOc1ccc(-c2ccc(S(=O)(=O)N[C@@H](C(C)C)P(=O)(O)O)cc2)cc1 | 9.41 | 6.35 | 9.43 | 9.25 | 8.96 | 7.96 | – | – | 6.35 | 7.92 | – | – | – | – |
| CC(C)Oc1ccc(-c2ccc(S(=O)(=O)N[C@@H](C(C)C)P(=O)(O)O)cc2)cc1 | 8.74 | 5.70 | 8.82 | 7.62 | 8.38 | 6.89 | – | – | 6.22 | 7.44 | – | – | – | – |
| CC(C)[C@H](NS(=O)(=O)c1ccc(-c2cccc(Cl)c2)cc1)P(=O)(O)O | 7.52 | 5.54 | 8.89 | 6.80 | 7.62 | 7.12 | – | – | 6.49 | 6.36 | – | – | – | – |
| COc1ccc(-c2ccc(S(=O)(=O)N[C@H](C(C)C)P(=O)(O)O)cc2)cc1 | 5.96 | – | – | – | – | – | 5 | 16 | – | – | 40 | 68 | 17 | 63 |
| Cc1ccc(-c2ccc(S(=O)(=O)N[C@@H](C(C)C)P(=O)(O)O)cc2)cc1 | 8.64 | 6.82 | 9.41 | 8.39 | 8.48 | 7.96 | – | – | 7.01 | 7.35 | – | – | – | – |
| CC(C)[C@H](NS(=O)(=O)c1ccc(CCc2ccccc2)cc1)P(=O)(O)O | 6.01 | 4.30 | 6.59 | 5.15 | 6.09 | 5.22 | 33 | 34 | – | – | – | – | – | – |
| COc1ccc(-c2ccc(S(=O)(=O)N[C@@H](C(C)C)P(=O)(O)O)cc2)cc1 | 8.82 | 6.34 | – | 8.10 | 8.59 | 7.10 | – | – | 6.82 | 7.28 | – | – | – | – |
| Cc1cccc(-c2ccc(S(=O)(=O)N[C@@H](C(C)C)P(=O)(O)O)cc2)c1 | 7.62 | 5.96 | 9.40 | 7.19 | 7.82 | 7.59 | – | – | 6.49 | 6.64 | – | – | – | – |
| CC(C)[C@H](NS(=O)(=O)c1ccc(-c2cccc(F)c2)cc1)P(=O)(O)O | 7.28 | 4.70 | 8.62 | 6.77 | 7.20 | 6.74 | – | – | 6.23 | 5.92 | – | – | – | – |
| CC(C)[C@H](NS(=O)(=O)c1ccc(-c2ccc(Cl)cc2)cc1)P(=O)(O)O | 8.06 | 5.77 | 9.09 | 7.68 | 8.28 | 7.33 | – | – | 7.11 | 7.55 | – | – | – | – |
